Series [1] concerns Ramos. As to the kind of experiment: Induction of apoptosis in human Ramos cells assessed as early apoptotic cells at 5 uM after 72 hrs by Annexin V-FITC/propidium iodide staining based flow cytometry (reference value: 0.0%). The series is classed as functional. (In general: In flow cytometry, cells or beads pass a laser one at a time.)
For series [2], the system named is Ramos. Put plainly: Induction of apoptosis in human Ramos cells assessed as viable cells at 5 uM after 72 hrs by Annexin V-FITC/propidium iodide staining based flow cytometry (reference value: 98.7%). Conditions: read-out: Activity. The series is classed as functional.
Series [3] concerns Ramos. Put plainly: Induction of apoptosis in human Ramos cells assessed as late apoptotic cells at 20 uM after 72 hrs by Annexin V-FITC/propidium iodide staining based flow cytometry (reference value: 0.5%). The series is classed as functional.
In a further series the test system is PBMC. Put plainly: Cytotoxicity against human PBMCs assessed as induction of morphological changes at <10 uM after 24 hrs by AO/PI staining-based phase contrast microscopy. The series is classed as cell-based.
Series [4] relates to Ramos. As to the kind of experiment: Induction of apoptosis in human Ramos cells assessed as necrotic cells at 20 uM after 72 hrs by Annexin V-FITC/propidium iodide staining based flow cytometry (reference value: 0.7%). The series is classed as functional.
The target of series [5] is Tyrosine-protein kinase BTK (Homo sapiens, UniProt Q06187). As to the kind of experiment: Inhibition of BTK phosphorylation in human NAMALWA cells after 48 hrs by immunoblot analysis. The series is classed as cell-based. A digest of the protocol: (§1)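 Namalwa cells were treated with 1, 5 or 10 µM for 48 h. Lysates were cleared at 14,000 g for 15 min at 4 °C, and 50 µg of protein was run on 8–12% SDS-PAGE and transferred to PVDF. Membranes were blocked in 5% milk for 2 h and incubated with primary antibody overnight at 4 °C. Detection was by ECL, with band IOD normalized to β-actin.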
Sequence of Tyrosine-protein kinase BTK (Q06187 whole entry): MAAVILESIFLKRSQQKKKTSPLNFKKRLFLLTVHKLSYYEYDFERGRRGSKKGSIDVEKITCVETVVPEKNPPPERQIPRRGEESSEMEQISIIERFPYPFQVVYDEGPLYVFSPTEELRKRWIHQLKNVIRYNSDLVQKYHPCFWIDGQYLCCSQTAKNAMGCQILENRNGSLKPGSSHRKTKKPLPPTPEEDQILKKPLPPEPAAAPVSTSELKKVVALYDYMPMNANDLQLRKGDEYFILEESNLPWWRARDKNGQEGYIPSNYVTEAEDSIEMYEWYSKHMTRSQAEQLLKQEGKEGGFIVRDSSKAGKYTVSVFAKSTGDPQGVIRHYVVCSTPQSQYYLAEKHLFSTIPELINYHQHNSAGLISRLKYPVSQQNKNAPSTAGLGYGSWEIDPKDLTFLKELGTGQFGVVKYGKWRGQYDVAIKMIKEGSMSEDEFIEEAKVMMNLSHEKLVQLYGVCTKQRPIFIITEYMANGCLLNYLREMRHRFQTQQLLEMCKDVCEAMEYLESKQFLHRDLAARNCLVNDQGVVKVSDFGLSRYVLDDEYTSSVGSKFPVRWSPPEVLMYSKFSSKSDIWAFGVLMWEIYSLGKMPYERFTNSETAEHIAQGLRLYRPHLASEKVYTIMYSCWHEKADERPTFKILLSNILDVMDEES
(In general: In western blotting, separated proteins are transferred to a membrane and probed.)

Series [6] addresses T1, Tyrosine-protein kinase JAK3 (Homo sapiens) (UniProt P52333).
T1 sequence (whole entry): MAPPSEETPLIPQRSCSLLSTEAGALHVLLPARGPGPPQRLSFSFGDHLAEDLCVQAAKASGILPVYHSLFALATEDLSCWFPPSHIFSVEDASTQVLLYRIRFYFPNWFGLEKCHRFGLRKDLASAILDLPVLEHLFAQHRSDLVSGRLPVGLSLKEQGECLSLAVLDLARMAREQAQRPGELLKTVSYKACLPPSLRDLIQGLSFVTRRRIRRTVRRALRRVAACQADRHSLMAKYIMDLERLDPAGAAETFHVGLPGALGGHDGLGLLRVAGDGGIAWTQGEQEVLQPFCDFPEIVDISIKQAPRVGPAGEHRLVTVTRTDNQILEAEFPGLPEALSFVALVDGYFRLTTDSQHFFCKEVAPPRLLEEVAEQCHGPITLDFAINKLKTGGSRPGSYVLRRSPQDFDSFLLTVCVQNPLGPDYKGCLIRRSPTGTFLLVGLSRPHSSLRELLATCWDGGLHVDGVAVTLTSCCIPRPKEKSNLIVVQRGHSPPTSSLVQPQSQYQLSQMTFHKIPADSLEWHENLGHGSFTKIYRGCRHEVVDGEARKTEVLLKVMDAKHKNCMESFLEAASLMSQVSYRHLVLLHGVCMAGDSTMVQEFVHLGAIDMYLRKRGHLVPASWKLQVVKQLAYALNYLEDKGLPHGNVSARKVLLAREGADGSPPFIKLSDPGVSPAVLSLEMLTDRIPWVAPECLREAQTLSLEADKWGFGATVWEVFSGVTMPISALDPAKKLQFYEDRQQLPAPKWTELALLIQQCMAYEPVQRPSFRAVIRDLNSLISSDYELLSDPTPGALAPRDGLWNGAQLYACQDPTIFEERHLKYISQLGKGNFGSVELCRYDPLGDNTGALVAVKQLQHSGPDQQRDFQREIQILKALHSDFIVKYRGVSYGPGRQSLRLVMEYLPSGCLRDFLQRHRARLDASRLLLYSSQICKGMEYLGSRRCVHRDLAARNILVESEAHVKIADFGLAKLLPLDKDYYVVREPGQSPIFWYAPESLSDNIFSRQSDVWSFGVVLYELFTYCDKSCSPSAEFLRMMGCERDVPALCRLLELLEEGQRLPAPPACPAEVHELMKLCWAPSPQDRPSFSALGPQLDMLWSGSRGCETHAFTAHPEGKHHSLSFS
As to the kind of experiment: Inhibition of JAK3 in human NAMALWA cells assessed as reduction in STAT3 phosphorylation after 48 hrs by immunoblot analysis. The series is classed as cell-based. A digest of the protocol: as §1

Series [7] relates to Ramos. As to the kind of experiment: Induction of apoptosis in human Ramos cells assessed as late apoptotic cells at 10 uM after 72 hrs by Annexin V-FITC/propidium iodide staining based flow cytometry (reference value: 0.5%). The series is classed as functional.
In series [8] the test system is Ramos. Put plainly: Antiproliferative activity against human Ramos cells after 72 hrs by CCK-8 assay.
In series [9] the test system is Ramos. Put plainly: Induction of apoptosis in human Ramos cells assessed as early apoptotic cells at 20 uM after 72 hrs by Annexin V-FITC/propidium iodide staining based flow cytometry (reference value: 0.0%). The series is classed as functional.
Series [10] has as its system Ramos. As to the kind of experiment: Induction of apoptosis in human Ramos cells assessed as necrotic cells at 5 uM after 72 hrs by Annexin V-FITC/propidium iodide staining based flow cytometry (reference value: 0.7%). The series is classed as functional.
Series [11] has as its system Ramos. Put plainly: Induction of apoptosis in human Ramos cells assessed as total apoptosis rate at 5 uM after 72 hrs by Annexin V-FITC/propidium iodide staining based flow cytometry relative to control.
Series [12] deals with Ramos. As to the kind of experiment: Antiproliferative activity against human Ramos cells at 1.25 to 40 uM by CCK-8 assay. The series is classed as functional, cell-based. Conditions: TDE = time-dependent effect. In short, it runs like this: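 CCK-8 viability assay. Cells were seeded at 3000/well in RPMI-1640 with 10% FBS at 37 °C, 5% CO2, for 4 h before treatment. Exposure was 72 h at five concentrations (1.25, 5, 10, 20, 40 µM), each in five replicates. Absorbance was read at 450 nm. IC50 came from dose-response curves, as the mean of at least three separate experiments.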
A general note: Tetrazolium assays rely on reduction of a dye to a coloured formazan, in cell work by metabolically active cells.

The test system of series [13] is Ramos. Put plainly: Induction of apoptosis in human Ramos cells assessed as necrotic cells at 10 uM after 72 hrs by Annexin V-FITC/propidium iodide staining based flow cytometry (reference value: 0.7%). The series is classed as functional.
The subject of series [14] is Ramos. Put plainly: Induction of apoptosis in human Ramos cells assessed as viable cells at 10 uM after 72 hrs by Annexin V-FITC/propidium iodide staining based flow cytometry (reference value: 98.7%). The series is classed as functional. Conditions: read-out: Activity.
Series [15] concerns Ramos. As to the kind of experiment: Antitumor activity against human Ramos cells xenografted in po dosed CB17/SCID mouse assessed as reduction in tumor growth administered as qd for 14 days. The series is classed as functional, organism-based. A digest of the protocol:
(§2)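 Female CB17/SCID mice, 5–6 weeks old and 20–25 g, received 3×10⁶ Ramos cells in 0.1 mL PBS subcutaneously in the right axilla. From day 3 after implantation, dosing was oral at 30 or 60 mg/kg for 14 days; vehicle controls got oral 25% PEG-400. Tumor volume was A×B²/2 from caliper diameters. Tumor weight was taken at sacrifice, and body weight was tracked. n = 5.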

Series [16] relates to Ramos. Put plainly: Antitumor activity against human Ramos cells xenografted in CB17/SCID mouse assessed as tumor growth inhibition at 30 mg/kg, po qd for 14 days. The series is classed as functional. Conditions: 336 h, read-out: TGI. A digest of the protocol:
as §2

In series [17] the test system is Ramos. Put plainly: Induction of apoptosis in human Ramos cells assessed as viable cells at 20 uM after 72 hrs by Annexin V-FITC/propidium iodide staining based flow cytometry (reference value: 98.7%). The series is classed as functional. Conditions: read-out: Activity.
Series [18] has as its system Ramos. As to the kind of experiment: Induction of apoptosis in human Ramos cells assessed as early apoptotic cells at 10 uM after 72 hrs by Annexin V-FITC/propidium iodide staining based flow cytometry (reference value: 0.0%). The series is classed as functional.

For orientation: IC50 means the concentration at which inhibition is half-maximal. Read a low IC50 as inhibition by little substance. In the case of `C=CC(=O)Nc1cccc(Nc2nc(Nc3ccc(OCCCN4CCOCC4)cc3)ncc2Cl)c1`, the Activity in the series with Ramos [1] was 50.8%; in the series on Ramos [3] it was 18.6%; in the series on PBMC it was “Non-Toxic”; in the series with Ramos [4], 3.5%; in the series on Ramos [7] it was 9.6%; in the series on Ramos [9] it was 61.6%. Moreover, the Activity was 6.6% in the series on Ramos [10]; 59% in the series on Ramos [11]; “Tde” with Ramos [12]; 2.7% in the series with Ramos [13]; 67.6% in the series on Ramos [18]. In addition, the viability at 5 µM in the series on Ramos [2] was 34.4%. The inhibition result in series [5] and in series [6] was “Dose-dependent effect” each time. For the same compound, in the series with Ramos [8], the midpoint of inhibition, the IC50, lay at 4.85 µM. For the same compound, the viability at 10 µM with Ramos [14] turned out to be 20.1%. Besides, in the series on Ramos [15], the TGI entry is “Dose-dependent effect”. Further, the inhibition in vivo at 30 mg/kg in the series on Ramos [16] was determined as 36.6%. Besides, the viability at 20 µM in the series with Ramos [17] came out at 16.3%.
For `C=CC(=O)Nc1cccc(Nc2nc(Nc3ccc(OCC(=O)N4CCOCC4)c(Cl)c3)ncc2Cl)c1`, the Activity in the series with Ramos [1] is given as 54.8%; in the series with Ramos [3], 14.4%; with PBMC, “Non-Toxic”; in the series on Ramos [4], 0.4%; in the series with Ramos [7], 10.9%; in the series with Ramos [9] it was 65.1%. For the same compound, the Activity was 0.9% with Ramos [10]; 61.8% with Ramos [11]; “Tde” in the series on Ramos [12]; 1.1% with Ramos [13]; 59% in the series with Ramos [18]. In addition, the viability at 5 µM with Ramos [2] was found to be 37.2%. In addition, the inhibition entry in series [5] and in series [6] was “Dose-dependent effect” each time. Further, in the series with Ramos [8], the IC50 worked out at 2.46 µM. For the same compound, in the series with Ramos [14], the viability at 10 µM is 29%. In addition, the TGI result with Ramos [15] was “Dose-dependent effect”. Also, the inhibition in vivo at 30 mg/kg in the series on Ramos [16] came to 24.4%. In addition, the viability at 20 µM in the series with Ramos [17] amounted to 20.1%.

The values are drawn from ChEMBL document CHEMBL4251566 (Eur J Med Chem, 2018).
